Data from ChEMBL document CHEMBL1155708, “Isoaurostatin, a novel topoisomerase inhibitor produced by Thermomonospora alba” (J Nat Prod, 2001).

What was measured:
[1] = target: T1, Type II restriction enzyme ScaI (Streptomyces caespitosus, UniProt O52691); test: Inhibition of Streptomyces caespitosus Sca 1 assessed as undigested supercoiled pBR322 DNA concentration
T1 sequence (O52691 whole entry): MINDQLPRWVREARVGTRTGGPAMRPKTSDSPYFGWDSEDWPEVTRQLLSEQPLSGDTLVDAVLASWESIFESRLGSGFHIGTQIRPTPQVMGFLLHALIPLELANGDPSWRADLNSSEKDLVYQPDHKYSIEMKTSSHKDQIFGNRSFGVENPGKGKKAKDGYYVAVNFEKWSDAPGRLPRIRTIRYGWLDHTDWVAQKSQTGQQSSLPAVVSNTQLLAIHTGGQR
Method in brief: (§1)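 Restriction enzyme or nuclease activity followed as the remaining undigested supercoiled pBR322 DNA (or RNA) after reaction.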

[2] = target: Telomerase reverse transcriptase (Homo sapiens, UniProt O14746); test: Inhibition of telomerase from human COLO201 cell
[3] = Inhibition of wheat germ topoisomerase 1 assessed as conversion of supercoiled pBR322 DNA to relaxed form; design: species or system Triticum aestivum
DNA topoisomerase 1 = target: T2, DNA topoisomerase 1 (Chlorocebus aethiops, UniProt Q7YR26); test: Inhibition topoisomerase 1 in african green monkey Vero cells assessed as conversion of supercoiled pBR322 DNA to relaxed form; type: cell-based, Chlorocebus sabaeus
T2 sequence (Q7YR26 whole entry): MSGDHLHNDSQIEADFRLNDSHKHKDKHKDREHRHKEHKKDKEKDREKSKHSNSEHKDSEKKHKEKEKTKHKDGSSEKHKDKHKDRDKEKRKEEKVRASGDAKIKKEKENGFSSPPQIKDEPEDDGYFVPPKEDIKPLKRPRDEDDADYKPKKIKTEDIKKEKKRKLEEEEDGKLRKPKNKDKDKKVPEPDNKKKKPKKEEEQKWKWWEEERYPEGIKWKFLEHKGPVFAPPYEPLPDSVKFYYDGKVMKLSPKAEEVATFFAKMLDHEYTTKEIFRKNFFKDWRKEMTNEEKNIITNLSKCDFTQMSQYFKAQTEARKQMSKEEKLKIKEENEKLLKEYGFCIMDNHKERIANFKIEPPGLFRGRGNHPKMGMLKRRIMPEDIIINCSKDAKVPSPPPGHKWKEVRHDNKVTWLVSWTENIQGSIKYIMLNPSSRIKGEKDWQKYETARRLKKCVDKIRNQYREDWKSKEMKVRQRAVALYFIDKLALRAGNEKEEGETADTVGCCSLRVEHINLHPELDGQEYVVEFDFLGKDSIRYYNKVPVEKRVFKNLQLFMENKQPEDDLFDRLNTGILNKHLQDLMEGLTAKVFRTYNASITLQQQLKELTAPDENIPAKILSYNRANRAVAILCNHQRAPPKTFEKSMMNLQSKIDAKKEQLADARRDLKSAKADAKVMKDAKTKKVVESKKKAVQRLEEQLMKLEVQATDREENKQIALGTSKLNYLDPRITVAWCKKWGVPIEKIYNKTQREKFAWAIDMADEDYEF
Method in brief: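 Enzyme source: Vero or NIH3T3 cells cultured 5 days, washed in PBS and pelleted (1 × 10^6 cells). Lysed 30 min on ice in 200 µL buffer (10 mM Tris-HCl pH 7.5, MgCl2, EGTA, AEBSF, β-mercaptoethanol, 0.5% CHAPS, 10% glycerin); the cleared supernatant relaxed supercoiled pBR322. Gel densitometry; IC50 is the amount halving activity.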

Ribonuclease pancreatic = target: T3, Ribonuclease pancreatic (Bos taurus, UniProt P61823); test: Inhibition of bovine pancreas RNase A assessed as undigested supercoiled pBR322 DNA concentration; method in brief: as §1
T3 sequence (P61823 whole entry): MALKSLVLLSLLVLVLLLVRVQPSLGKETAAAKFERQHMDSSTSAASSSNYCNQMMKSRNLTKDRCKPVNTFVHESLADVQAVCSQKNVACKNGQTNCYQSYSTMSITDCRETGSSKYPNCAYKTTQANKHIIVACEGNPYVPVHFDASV

Deoxyribonuclease-1 = Deoxyribonuclease-1 (Bos taurus, UniProt P00639); test: Inhibition of bovine pancreas DNase 1 assessed as undigested supercoiled pBR322 DNA concentration; method in brief: as §1
[4] = target: T4, Deoxyribonuclease-2-alpha (Sus scrofa, UniProt O62855); test: Inhibition of porcine spleen DNase 2 assessed as undigested supercoiled pBR322 DNA concentration; method in brief: as §1
T4 sequence (O62855 whole entry): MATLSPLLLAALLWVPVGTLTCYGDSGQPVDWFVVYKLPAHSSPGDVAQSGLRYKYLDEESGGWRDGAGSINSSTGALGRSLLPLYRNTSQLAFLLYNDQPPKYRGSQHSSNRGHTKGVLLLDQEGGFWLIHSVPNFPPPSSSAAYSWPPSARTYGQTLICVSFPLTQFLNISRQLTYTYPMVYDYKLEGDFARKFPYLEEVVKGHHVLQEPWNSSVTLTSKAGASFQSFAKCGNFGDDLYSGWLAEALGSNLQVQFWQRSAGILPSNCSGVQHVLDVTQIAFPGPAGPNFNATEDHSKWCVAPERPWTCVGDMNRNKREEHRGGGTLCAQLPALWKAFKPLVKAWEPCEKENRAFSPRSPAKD

[5] = target: T5, Type II restriction enzyme BamHI (Bacillus amyloliquefaciens, UniProt P23940); test: Inhibition of Bacillus amyloliquifaction Bam H1 assessed as undigested supercoiled pBR322 DNA concentration; method in brief: as §1
T5 sequence (P23940 whole entry): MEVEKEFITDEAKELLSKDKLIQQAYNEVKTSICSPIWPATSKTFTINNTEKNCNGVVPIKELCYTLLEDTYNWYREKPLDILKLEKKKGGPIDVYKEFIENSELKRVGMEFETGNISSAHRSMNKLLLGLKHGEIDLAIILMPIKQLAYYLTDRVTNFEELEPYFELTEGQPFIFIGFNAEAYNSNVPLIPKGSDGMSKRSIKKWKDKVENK

[6] = target: T6, Type II restriction enzyme HindIII (Haemophilus influenzae (strain ATCC 51907 / DSM 11121 / KW20 / Rd), UniProt P43870); test: Inhibition of Haemophilus influenzae Hind 3 assessed as undigested supercoiled pBR322 DNA concentration; method in brief: as §1
T6 sequence (P43870 whole entry): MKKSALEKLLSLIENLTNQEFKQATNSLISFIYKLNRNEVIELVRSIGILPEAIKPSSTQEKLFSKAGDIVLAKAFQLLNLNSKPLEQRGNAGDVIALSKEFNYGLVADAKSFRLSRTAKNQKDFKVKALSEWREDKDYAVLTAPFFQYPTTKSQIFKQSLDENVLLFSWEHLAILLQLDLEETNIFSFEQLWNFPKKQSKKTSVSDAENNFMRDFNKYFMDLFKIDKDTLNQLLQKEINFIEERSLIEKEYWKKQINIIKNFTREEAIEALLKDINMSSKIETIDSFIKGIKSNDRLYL

[7] = target: DNA topoisomerase 2-alpha (Homo sapiens, UniProt P11388); test: Inhibition human placenta topoisomerase 2 assessed as conversion of supercoiled pBR322 DNA to relaxed form
Chain of DNA topoisomerase 2-alpha (P11388 whole entry): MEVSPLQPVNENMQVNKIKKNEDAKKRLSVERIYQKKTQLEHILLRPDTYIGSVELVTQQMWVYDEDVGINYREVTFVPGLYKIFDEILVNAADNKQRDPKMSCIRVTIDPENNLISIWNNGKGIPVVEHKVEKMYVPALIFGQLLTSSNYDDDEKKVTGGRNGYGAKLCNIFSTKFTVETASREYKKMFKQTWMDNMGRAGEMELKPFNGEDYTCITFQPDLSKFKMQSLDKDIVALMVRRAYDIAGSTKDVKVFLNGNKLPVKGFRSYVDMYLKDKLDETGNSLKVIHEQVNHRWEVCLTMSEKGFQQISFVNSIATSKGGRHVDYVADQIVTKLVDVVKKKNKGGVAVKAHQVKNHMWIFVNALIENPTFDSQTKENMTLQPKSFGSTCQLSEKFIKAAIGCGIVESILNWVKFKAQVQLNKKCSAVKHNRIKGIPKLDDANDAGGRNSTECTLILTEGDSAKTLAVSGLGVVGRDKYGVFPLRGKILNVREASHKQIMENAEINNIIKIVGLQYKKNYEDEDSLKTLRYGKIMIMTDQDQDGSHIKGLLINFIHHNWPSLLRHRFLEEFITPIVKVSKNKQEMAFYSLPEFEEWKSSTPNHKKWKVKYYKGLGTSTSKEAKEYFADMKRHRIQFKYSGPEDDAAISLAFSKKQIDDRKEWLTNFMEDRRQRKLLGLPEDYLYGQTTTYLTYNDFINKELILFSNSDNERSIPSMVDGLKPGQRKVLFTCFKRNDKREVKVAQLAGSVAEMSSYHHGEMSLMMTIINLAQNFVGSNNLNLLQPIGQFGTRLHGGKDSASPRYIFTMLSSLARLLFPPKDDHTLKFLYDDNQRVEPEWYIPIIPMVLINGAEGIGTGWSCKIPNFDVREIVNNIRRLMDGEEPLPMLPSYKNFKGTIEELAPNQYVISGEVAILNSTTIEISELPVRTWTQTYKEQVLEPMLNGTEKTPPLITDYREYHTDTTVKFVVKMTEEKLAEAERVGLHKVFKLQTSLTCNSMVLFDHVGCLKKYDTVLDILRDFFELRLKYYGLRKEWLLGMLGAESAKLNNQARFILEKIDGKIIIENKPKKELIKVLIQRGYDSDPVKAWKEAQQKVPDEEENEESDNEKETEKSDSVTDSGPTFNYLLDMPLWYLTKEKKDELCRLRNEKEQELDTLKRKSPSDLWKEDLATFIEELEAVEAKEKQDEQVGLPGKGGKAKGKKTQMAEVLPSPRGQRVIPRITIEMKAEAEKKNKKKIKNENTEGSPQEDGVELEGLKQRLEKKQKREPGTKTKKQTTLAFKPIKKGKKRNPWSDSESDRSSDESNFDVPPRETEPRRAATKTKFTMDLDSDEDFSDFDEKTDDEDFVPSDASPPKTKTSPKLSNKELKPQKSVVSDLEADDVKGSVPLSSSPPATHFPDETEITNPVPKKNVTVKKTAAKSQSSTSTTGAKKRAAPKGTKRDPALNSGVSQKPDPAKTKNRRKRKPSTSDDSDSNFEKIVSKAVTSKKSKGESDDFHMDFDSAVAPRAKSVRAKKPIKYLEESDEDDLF

Chain of Deoxyribonuclease-1 (P00639 whole entry): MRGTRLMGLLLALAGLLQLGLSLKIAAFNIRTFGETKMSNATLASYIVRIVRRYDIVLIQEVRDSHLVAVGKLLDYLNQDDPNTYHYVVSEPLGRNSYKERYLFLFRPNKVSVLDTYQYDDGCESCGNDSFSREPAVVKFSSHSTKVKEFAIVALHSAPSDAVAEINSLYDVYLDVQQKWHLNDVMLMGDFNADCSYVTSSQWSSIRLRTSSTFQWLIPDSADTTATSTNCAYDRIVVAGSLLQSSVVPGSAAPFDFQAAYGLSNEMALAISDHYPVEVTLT
Chain of Telomerase reverse transcriptase (O14746 whole entry): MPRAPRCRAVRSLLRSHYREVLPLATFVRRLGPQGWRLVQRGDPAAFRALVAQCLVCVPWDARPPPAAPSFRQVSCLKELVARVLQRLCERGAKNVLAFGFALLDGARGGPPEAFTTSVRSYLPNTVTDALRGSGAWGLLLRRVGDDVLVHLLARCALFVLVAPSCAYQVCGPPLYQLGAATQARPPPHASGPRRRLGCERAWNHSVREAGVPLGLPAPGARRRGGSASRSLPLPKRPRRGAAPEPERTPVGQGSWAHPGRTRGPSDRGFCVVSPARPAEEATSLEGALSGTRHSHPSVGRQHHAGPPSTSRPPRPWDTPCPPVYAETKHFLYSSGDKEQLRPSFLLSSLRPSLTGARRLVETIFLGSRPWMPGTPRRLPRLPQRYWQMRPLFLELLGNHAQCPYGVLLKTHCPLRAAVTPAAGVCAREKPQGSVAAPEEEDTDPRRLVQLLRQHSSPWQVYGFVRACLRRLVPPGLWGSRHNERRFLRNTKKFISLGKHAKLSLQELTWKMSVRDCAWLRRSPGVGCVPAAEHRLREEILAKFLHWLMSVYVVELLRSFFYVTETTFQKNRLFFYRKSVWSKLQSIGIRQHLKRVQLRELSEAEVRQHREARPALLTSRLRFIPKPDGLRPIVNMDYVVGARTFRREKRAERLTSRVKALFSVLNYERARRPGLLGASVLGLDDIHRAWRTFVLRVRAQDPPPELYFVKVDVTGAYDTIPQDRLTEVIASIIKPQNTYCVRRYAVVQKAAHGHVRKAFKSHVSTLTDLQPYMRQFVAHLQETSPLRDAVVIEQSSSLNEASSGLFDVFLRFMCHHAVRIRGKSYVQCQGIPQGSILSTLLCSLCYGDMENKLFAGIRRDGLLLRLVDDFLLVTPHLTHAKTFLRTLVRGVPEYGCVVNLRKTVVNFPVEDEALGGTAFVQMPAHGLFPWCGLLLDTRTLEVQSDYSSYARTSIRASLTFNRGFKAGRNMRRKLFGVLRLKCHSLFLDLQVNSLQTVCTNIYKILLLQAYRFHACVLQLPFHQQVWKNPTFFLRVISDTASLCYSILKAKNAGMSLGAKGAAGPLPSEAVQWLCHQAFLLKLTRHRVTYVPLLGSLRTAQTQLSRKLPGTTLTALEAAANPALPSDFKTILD

IC50 [7]	Structure (SMILES)	IC50 [1]	IC50 [2]	IC50 [3]	IC50 (DNA topoisomerase 1)	IC50 (Ribonuclease pancreatic)	IC50 (Deoxyribonuclease-1)	IC50 [4]	IC50 [5]	IC50 [6]
	CC[C@@]1(O)C(=O)OCc2c1cc1n(c2=O)Cc2cc3ccccc3nc2-1 [CAMPTOTHECIN]	> 300 µM	> 300 µM	3 µM	27 µM	> 300 µM	> 300 µM	> 300 µM	> 300 µM	> 300 µM
1 µM	COc1cccc2c1C(=O)c1c(O)c3c(c(O)c1C2=O)C[C@@](O)(C(=O)CO)C[C@@H]3O[C@H]1C[C@H](N)[C@H](O)[C@H](C)O1 [DOXORUBICIN]	25 µM	73 µM	> 200 µM	> 200 µM	25 µM	> 200 µM	> 200 µM	> 200 µM	96 µM
4 µM	C=C1NC(=O)C(C)C(CCC(C)C(=O)/C=C/C(C)=C/CC(C)CCCCCCC)OC(=O)[C@H](CC(OS(=O)(=O)O)C(N)=O)NC(=O)[C@@H](C)CNC1=O (some centres undefined) [TOPOSTATIN]	7 µM	> 250 µM	1 µM	17 µM	> 250 µM	> 250 µM	> 250 µM	185 µM	17 µM

Structure (SMILES)	IC50 [7]	IC50 [1]	IC50 [2]	IC50 [3]	IC50 (DNA topoisomerase 1)	IC50 (Ribonuclease pancreatic)	IC50 (Deoxyribonuclease-1)	IC50 [4]	IC50 [5]	IC50 [6]
O=C1Oc2cc(O)ccc2/C1=C\c1ccc(O)cc1 [ISOAUROSTATIN]	> 400 µM	> 400 µM	> 400 µM	67 µM	> 400 µM	> 400 µM	> 400 µM	> 400 µM	> 400 µM	> 400 µM
